# Test results reported in ChEMBL document CHEMBL5055628, “Anticancer properties of indole derivatives as IsoCombretastatin A-4 analogues” (Eur J Med Chem, 2021).
# Calls of active or inactive are those of the source. No cut-off for these calls is given here.
# Experiments:
# [1] = tested on: HCT-116; test: Cytotoxicity against human HCT-116 cells assessed as inhibition of cell growth measured after 72 hrs by CellTiter-Glo reagent based luminescence assay; format: functional; settings: HCT-116, 72 h
# Method in brief: (§1)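 Cells (HCT-116 in McCoy's 5A; U87-MG in DMEM 4.5 g/L glucose; all with 10% serum, 1% glutamine, 37 °C, 5% CO2) seeded at 3 × 10³/well, treated after 24 h with 10 final concentrations by serial dilution; vehicle controls. After 72 h, CellTiter-Glo luminescence; IC50 from four- or five-parameter logistic fit, triplicate, mean of three experiments.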
# [2] = Drug metabolism in rat liver microsomes assessed as N-demethylated metabolite formation measured after 96 hrs by ESI-HRMS assay; format: ADME, Microsome
# Method in brief: (§2)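 Compound at 100 μM final incubated at 37 °C with rat or human liver microsomes (1 mg/mL protein, 10 mM buffer pH 7.4) plus NADPH-generating system (0.6 mM NADPNa4, 6.4 mM glucose-6-phosphate, 2 U/mL G6PDH). After 96 h, ethyl acetate extraction and HPLC-MS/MS (positive ESI, m/z 150–450, collision-induced dissociation) to identify metabolites.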
# [3] = Drug metabolism in rat liver microsomes assessed as hydroxylated metabolite formation measured after 96 hrs by ESI-HRMS assay; format: ADME, Microsome; method in brief: as §2
# [4] = Drug metabolism in human liver microsomes assessed as N-demethylated metabolite formation measured after 96 hrs by ESI-HRMS assay; format: ADME, Microsome; method in brief: as §2
# [5] = Drug metabolism in human liver microsomes assessed as hydroxylated metabolite formation measured after 96 hrs by ESI-HRMS assay; format: ADME, Microsome; method in brief: as §2
# [6] = Metabolic stability in rat liver microsomes assessed as half life measured after 96 hrs by HPLC-MS/MS analysis; format: ADME, Microsome
# Method in brief: (§3)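 Compound (100 μM final) incubated at 37 °C with rat or human liver microsomes (1 mg/mL protein, pH 7.4) and NADPH-generating system; triplicate aliquots at 0–144 h quenched with isoCA-4 internal standard and ethyl acetate, quantified by HPLC-MS/MS against calibration curves.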
# [7] = Metabolic stability in human liver microsomes assessed as half life measured after 96 hrs by HPLC-MS/MS analysis; format: ADME, Microsome; method in brief: as §3
# [8] = Inhibition of porcine brain tubulin polymerization incubated for 30 mins followed by cooling on ice for 10 mins and measured by UV spectrometer assay; format: tissue-based, Sus scrofa
# Method in brief: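 Porcine brain tubulin (Shelanski isolation) in 0.1 M MES, 1.5 mM GTP, 1 mM EGTA, 1 mM β-ME, 1 mM MgCl2, pH 6.7, diluted to 1.5 mg/mL; ligand or DMSO 30 min at 20 °C, 10 min on ice. Assembly by 450 nm turbidity on 4→37 °C shift, plateau minus baseline vs no-ligand control (100%); IC50 from mono-exponential fit of ligand:tubulin ratio, three independent experiments.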
# [9] = tested on: U-87 MG; test: Cytotoxicity against human U-87 MG cells assessed as inhibition of cell growth measured after 72 hrs by CellTiter-Glo reagent based luminescence assay; format: functional, U-87MG ATCC; method in brief: as §1
# [10] = tested on: A549; test: Cytotoxicity against human A549 cells assessed as inhibition of cell growth measured after 72 hrs by CellTiter-Glo reagent based luminescence assay; format: functional; settings: A549, 72 h
# Method in brief: (§4)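 Cells seeded at 3 × 10³/well and grown 24 h. A549, MDA-MB231, K562 and K562R (doxorubicin-resistant) were in RPMI 1640; MiaPaCa2 and HT29 in DMEM (4.5 g/L glucose); all media had 10% FCS and 1% glutamine, at 37 °C and 5% CO₂. Cells got 10 final concentrations by serial dilution, with vehicle controls, for 72 h. CellTiter-Glo luminescence was read after 15 min. Triplicate runs; IC50 from four- or five-parameter logistic fits.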
# [11] = tested on: MDA-MB-231; test: Cytotoxicity against human MDA-MB-231 cells assessed as inhibition of cell growth measured after 72 hrs by CellTiter-Glo reagent based luminescence assay; format: functional; settings: MDA-MB-231, 72 h; method in brief: as §4
# [12] = tested on: MIA PaCa-2; test: Cytotoxicity against human MIA PaCa-2 cells assessed as inhibition of cell growth measured after 72 hrs by CellTiter-Glo reagent based luminescence assay; format: functional; settings: MIA PaCa-2, 72 h; method in brief: as §4
# [13] = tested on: HT-1080; test: Cytotoxicity against human HT-1080 cells assessed as inhibition of cell growth measured after 72 hrs by CellTiter-Glo reagent based luminescence assay; format: functional; settings: HT-1080, 72 h
# [14] = tested on: K562; test: Cytotoxicity against human K562 cells assessed as inhibition of cell growth measured after 72 hrs by CellTiter-Glo reagent based luminescence assay; format: functional; settings: K562, 72 h; method in brief: as §4
# [15] = tested on: K-562R; test: Cytotoxicity against human K-562R cells assessed as inhibition of cell growth measured after 72 hrs by CellTiter-Glo reagent based luminescence assay; format: functional; method in brief: as §4
# [16] = tested on: HT-29; test: Cytotoxicity against human HT-29 cells assessed as inhibition of cell growth measured after 72 hrs by CellTiter-Glo reagent based luminescence assay; format: functional; settings: HT-29, 72 h; method in brief: as §4
# [17] = tested on: K562; test: Cell cycle arrest in human K562 cells assessed as accumulation of cells in G2/M phase at 0.5 nM measured after 24 hrs by PI staining based flowcytometry; format: functional
# Method in brief: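 Exponentially growing K562 cells exposed to compound (0.5 and 1 nM) or DMSO alone for 24 h. DNA content stained with propidium iodide and cell-cycle distribution read by flow cytometry.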
# [18] = tested on: K562; test: Induction of mitochondrial dysfunction in human K562 cells assessed as green monomer formation at 0.5 nM measured after 48 hrs by JC-1 staining based flow cytometry (reference value: 1.3%); format: functional
# [19] = tested on: K562; test: Induction of mitochondrial dysfunction in human K562 cells assessed as red aggregate formation at 0.5 nM measured after 48 hrs by JC-1 staining based flow cytometry (reference value: 98.3%); format: functional
# [20] = tested on: K562; test: Induction of mitochondrial dysfunction in human K562 cells assessed as green monomer formation at 1 nM measured after 48 hrs by JC-1 staining based flow cytometry (reference value: 1.3%); format: functional
# [21] = tested on: K562; test: Induction of mitochondrial dysfunction in human K562 cells assessed as red aggregate formation at 1 nM measured after 48 hrs by JC-1 staining based flow cytometry (reference value: 98.3%); format: functional
# [22] = tested on: K562; test: Induction of mitochondrial dysfunction in human K562 cells assessed as green monomer formation at 5 nM measured after 48 hrs by JC-1 staining based flow cytometry (reference value: 1.3%); format: functional
# [23] = tested on: K562; test: Induction of mitochondrial dysfunction in human K562 cells assessed as red aggregate formation at 5 nM measured after 48 hrs by JC-1 staining based flow cytometry (reference value: 98.3%); format: functional
# [24] = tested on: K562; test: Induction of mitochondrial dysfunction in human K562 cells assessed as green monomer formation at 10 nM measured after 48 hrs by JC-1 staining based flow cytometry (reference value: 1.3%); format: functional
# [25] = tested on: K562; test: Induction of mitochondrial dysfunction in human K562 cells assessed as red aggregate formation at 10 nM measured after 48 hrs by JC-1 staining based flow cytometry (reference value: 98.3%); format: functional
# [26] = tested on: K562; test: Induction of mitochondrial dysfunction in human K562 cells assessed as green monomer formation at 50 nM measured after 48 hrs by JC-1 staining based flow cytometry (reference value: 1.3%); format: functional
# [27] = tested on: K562; test: Induction of mitochondrial dysfunction in human K562 cells assessed as red aggregate formation at 50 nM measured after 48 hrs by JC-1 staining based flow cytometry (reference value: 98.3%); format: functional
# [28] = tested on: K562; test: Anticlonogenic activity against human K562 cells assessed as reduction in number of cell colonies at 0.05 to 10 nM measured after 10 days by MTT reagent based colony formation assay; format: functional; settings: dose 0.05-10 nM, time 10.0 day
# Method in brief: (§5)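 10^3 K562 cells (RPMI 1640, 10% FBS) or imatinib-resistant K562IR cells (RPMI 1640 with 25 mM HEPES, 10% FCS; kept in 1 μM imatinib, washed three times before use) grown 10 days in semisolid methylcellulose medium with 10% FBS, with or without compound. Colonies stained with 1 mg/mL MTT and image-analysed; three independent experiments, mean ± SD, two-way ANOVA with Tukey test.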
# [29] = tested on: K562; test: Anticlonogenic activity against human K562 cells assessed as reduction in total surface area of cell colonies at 0.05 to 10 nM measured after 10 days by MTT reagent based colony formation assay; format: functional; settings: dose 0.05-10 nM, time 10.0 day; method in brief: as §5
# [30] = tested on: K562; test: Anticlonogenic activity against human K562 cells assessed as reduction in average size of cell colonies at 0.05 to 10 nM measured after 10 days by MTT reagent based colony formation assay; format: functional; settings: dose 0.05-10 nM, time 10.0 day; method in brief: as §5
# [31] = tested on: K-562R; test: Anticlonogenic activity against imatinib-resistant human K-562R cells assessed as reduction in number of cell colonies at 0.01 to 10 nM measured after 10 days by MTT reagent based colony formation assay; format: functional; settings: dose 0.01-10 nM, time 10.0 day; method in brief: as §5
# [32] = tested on: K-562R; test: Anticlonogenic activity against imatinib-resistant human K-562R cells assessed as reduction of total surface of cell colonies at 0.01 to 10 nM measured after 10 days by MTT reagent based colony formation assay; format: functional; settings: dose 0.01-10 nM, time 10.0 day; method in brief: as §5
# [33] = tested on: K-562R; test: Anticlonogenic activity against imatinib-resistant human K-562R cells assessed as reduction of average size of cell colonies at 0.01 to 10 nM measured after 10 days by MTT reagent based colony formation assay; format: functional; settings: dose 0.01-10 nM, time 10.0 day; method in brief: as §5
compound,measurement,setting,value
CCn1c(CO)cc2cc(N(C)c3nc(C)nc4ccccc34)ccc21,IC50,[1],0.08 nM
same,Drug metabolism,[2],Metabolite_Detected
same,Drug metabolism,[3],Metabolite_Detected
same,Drug metabolism,[4],Metabolite_Detected
same,Drug metabolism,[5],Metabolite_Detected
same,half-life,[6],140 h
same,half-life,[7],145 h
same,IC50,[8],1900 nM
same,IC50,[9],0.51 nM
same,IC50,[10],0.7 nM
same,IC50,[11],0.25 nM
same,IC50,[12],0.09 nM
same,IC50,[13],0.08 nM
same,IC50,[14],0.26 nM
same,IC50,[15],0.1 nM
same,IC50,[16],0.84 nM
same,Activity,[17],Active
same,Activity,[18],21.3%
same,Activity,[19],77.6%
same,Activity,[20],22.3%
same,Activity,[21],76.9%
same,Activity,[22],23.1%
same,Activity,[23],75.8%
same,Activity,[24],31.2%
same,Activity,[25],68.1%
same,Activity,[26],39.2%
same,Activity,[27],60%
same,Activity,[28],Active
same,Activity,[29],Active
same,Activity,[30],Active
same,Activity,[31],Active
same,Activity,[32],Active
same,Activity,[33],Active
